Experiments:
[1] = target: T1, Nuclear receptor subfamily 1 group I member 3 (Mus musculus, UniProt O35627, I252L); settings: HEK293, mouse
[2] = target: Nuclear receptor subfamily 1 group I member 3 (Mus musculus, UniProt O35627, F171A); settings: HEK293, mouse
[3] = target: T2, Nuclear receptor subfamily 1 group I member 3 (Mus musculus, UniProt O35627, Y336A); experiment: Enhancement of steroid receptor coactivator 1 binding to mouse CAR Y336A mutant […] at 10 uM by yeast two-hybrid assay; type: cell-based
How it was run: (§1)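 Yeast two-hybrid: yeast expressing wild-type or mutant mouse CAR LBD plus SRC-1 or NCoR, selected on SD medium lacking Leu and Trp. Pooled colonies treated with DMSO or test chemical for 3.5 h. β-Galactosidase normalized to cell density. SRC-1 reference: wild-type + DMSO = 100. NCoR reference: 10 µM androstenol = 100. Mean ± SD, two independent determinations, each in triplicate.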

[4] = target: T3, Nuclear receptor subfamily 1 group I member 3 (Mus musculus, UniProt O35627, T350M); experiment: Enhancement of steroid receptor coactivator 1 binding to mouse CAR T350M mutant […] at 10 uM by yeast two-hybrid assay; type: cell-based
How it was run: as §1

[5] = target: T4, Nuclear receptor subfamily 1 group I member 3 (Mus musculus, UniProt O35627, H213A); experiment: Effect on steroid receptor co-activator 1 binding to mouse CAR H213A mutant […] at 2 uM by yeast two-hybrid assay; type: cell-based; settings: read-out: Activity
How it was run: as §1

[6] = target: T1, Nuclear receptor subfamily 1 group I member 3; experiment: Activation of mouse CAR I252L mutant expressed in HEK293 cells at 2 uM by mammalian one-hybrid assay; type: cell-based; settings: hek293, 2 µM
How it was run: (§2)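 GAL4-DBD fused to mouse CAR LBD (residues 118-358), wild-type or point mutant, cotransfected with UASx4-tk-luc reporter and pCMVβ into HEK293 cells. Cells were exposed to final 1 µM, 2 µM or 10 µM test chemical, or 0.1% v/v DMSO, for 24 h after transfection. Luciferase was normalized to β-galactosidase and set against empty GAL4 vector (=1.0). Mean ± standard deviation, three independent experiments.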

[7] = target: T2, Nuclear receptor subfamily 1 group I member 3; experiment: Decrease in nuclear co-repressor receptor binding to mouse CAR Y336A mutant […] at 2 uM by yeast two-hybrid assay; type: cell-based; settings: read-out: Activity
How it was run: as §1

[8] = target: Nuclear receptor subfamily 1 group I member 3 (Mus musculus, UniProt O35627, S251L); experiment: Decrease in steroid receptor coactivator 1 binding to mouse CAR S251L mutant […] at 2 uM by yeast two-hybrid assay; type: cell-based; settings: read-out: Activity
How it was run: as §1

[9] = target: T5, Nuclear receptor subfamily 1 group I member 3 (Mus musculus, UniProt O35627, N175A); experiment: Enhancement of steroid receptor co-activator 1 binding to mouse CAR N175A mutant […] at 2 uM by yeast two-hybrid assay; type: cell-based
How it was run: as §1

[10] = target: T3, Nuclear receptor subfamily 1 group I member 3; experiment: Activation of mouse CAR T350M mutant expressed in HEK293 cells at 2 uM by mammalian one-hybrid assay; type: cell-based; settings: hek293, 2 µM
How it was run: as §2

[11] = target: Nuclear receptor subfamily 1 group I member 3 (Mus musculus, UniProt O35627, F171L); experiment: Effect on steroid receptor co-activator 1 binding to mouse CAR F171L mutant […] at 2 uM by yeast two-hybrid assay; type: cell-based; settings: read-out: Activity
How it was run: as §1

[12] = target: T6, Nuclear receptor subfamily 1 group I member 3 (Mus musculus, UniProt O35627, L212A); experiment: Enhancement of steroid receptor co-activator 1 binding to mouse CAR L212A mutant […] at 2 uM by yeast two-hybrid assay; type: cell-based
How it was run: as §1

[13] = target: T7, Nuclear receptor subfamily 1 group I member 3 (Mus musculus, UniProt O35627, L253F); experiment: Decrease in steroid receptor coactivator 1 binding to mouse CAR L253F mutant […] at 2 uM by yeast two-hybrid assay; type: cell-based; settings: read-out: Activity
How it was run: as §1

[14] = target: T8, Nuclear receptor subfamily 1 group I member 3 (Mus musculus, UniProt O35627, T350A); experiment: Decrease in nuclear co-repressor receptor binding to mouse CAR T350A mutant […] at 2 uM by yeast two-hybrid assay; type: cell-based; settings: read-out: Activity
How it was run: as §1

[15] = target: T8, Nuclear receptor subfamily 1 group I member 3; experiment: Decrease in mouse CAR T350A mutant activation expressed in HEK293 cells at 2 uM by mammalian one-hybrid assay; type: cell-based; settings: read-out: Activity
How it was run: as §2

[16] = target: Nuclear receptor subfamily 1 group I member 3 (Mus musculus, UniProt O35627, L353A); experiment: Effect on nuclear co-repressor receptor binding to mouse CAR L353A mutant […] at 1 uM by yeast two-hybrid assay; type: cell-based; settings: read-out: Activity
How it was run: (§3)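 Yeast expressing wild-type or mutant mouse CAR LBD plus NCoR, selected on SD plates lacking leucine and tryptophan. Pooled colonies treated with DMSO or compound for 3.5 h. β-Galactosidase activity normalized to cell density. Reference is 10 µM androstenol (=100). Mean ± SD of two independent determinations, each in triplicate.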

[17] = target: T5, Nuclear receptor subfamily 1 group I member 3; experiment: Decrease in mouse CAR N175A mutant activation expressed in HEK293 cells at 1 uM by mammalian one-hybrid assay; type: cell-based; settings: read-out: Activity
How it was run: (§4)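 GAL4 DBD fused to mouse CAR LBD (residues 118-358), wild type or point mutant, cotransfected with UASx4-tk-luc reporter and pCMVβ into HEK293 cells. Cells cultured with DMSO (0.1% v/v) or compound (final 1, 2 or 10 µM). Lysed 24 h post-transfection. Luciferase normalized to β-galactosidase, expressed relative to empty GAL4 vector (=1.0). Mean ± SD, three independent experiments.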

[18] = target: T6, Nuclear receptor subfamily 1 group I member 3; experiment: Effect on nuclear co-repressor receptor binding to mouse CAR L212A mutant […] at 1 uM by yeast two-hybrid assay; type: cell-based; settings: read-out: Activity
How it was run: as §3

[19] = target: T2, Nuclear receptor subfamily 1 group I member 3; experiment: Decrease in steroid receptor coactivator 1 binding to mouse CAR Y336A mutant […] at 1 uM by yeast two-hybrid assay; type: cell-based; settings: read-out: Activity
How it was run: as §3, with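 “SRC-1,” for “NCoR,”, “wild-type CAR + SRC-1 with DMSO” for “10 µM androstenol”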

[20] = target: T7, Nuclear receptor subfamily 1 group I member 3; experiment: Effect on nuclear co-repressor receptor binding to mouse CAR L253F mutant […] at 1 uM by yeast two-hybrid assay; type: cell-based; settings: read-out: Activity
How it was run: as §3

[21] = target: T5, Nuclear receptor subfamily 1 group I member 3; experiment: Effect on nuclear co-repressor receptor binding to mouse CAR N175A mutant […] at 1 uM by yeast two-hybrid assay; type: cell-based; settings: read-out: Activity
How it was run: as §3

[22] = target: T5, Nuclear receptor subfamily 1 group I member 3; experiment: Decrease in steroid receptor co-activator 1 binding to mouse CAR N175A mutant […] at 1 uM by yeast two-hybrid assay; type: cell-based; settings: read-out: Activity
How it was run: as §3, with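 “SRC-1,” for “NCoR,”, “wild-type CAR + SRC-1 with DMSO” for “10 µM androstenol”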

[23] = target: T4, Nuclear receptor subfamily 1 group I member 3; experiment: Activation of mouse CAR H213A mutant expressed in HEK293 cells at 1 uM by mammalian one-hybrid assay; type: cell-based; settings: hek293, 1 µM
How it was run: as §4

[24] = target: T6, Nuclear receptor subfamily 1 group I member 3; experiment: Effect on nuclear co-repressor receptor binding to mouse CAR L212A mutant […] at 10 uM by yeast two-hybrid assay; type: cell-based; settings: read-out: Activity
How it was run: as §1

T6 sequence (O35627 whole entry L212A): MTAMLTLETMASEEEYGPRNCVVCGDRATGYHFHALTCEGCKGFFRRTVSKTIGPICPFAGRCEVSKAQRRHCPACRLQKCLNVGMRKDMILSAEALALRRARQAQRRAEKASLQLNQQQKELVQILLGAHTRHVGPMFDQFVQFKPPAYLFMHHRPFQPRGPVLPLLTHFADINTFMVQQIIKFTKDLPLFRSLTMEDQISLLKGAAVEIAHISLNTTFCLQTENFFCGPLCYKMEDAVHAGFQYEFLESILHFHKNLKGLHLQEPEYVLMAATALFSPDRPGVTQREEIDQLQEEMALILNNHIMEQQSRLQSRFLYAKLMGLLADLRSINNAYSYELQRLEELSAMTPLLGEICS
T2 sequence (O35627 whole entry Y336A, the tested form may be a part): as the sequence (O35627 whole entry L212A) above, with A212L, Y336A counted along it
T5 sequence (O35627 whole entry N175A): as the sequence (O35627 whole entry L212A) above, with N175A, A212L counted along it
T7 sequence (O35627 whole entry L253F): as the sequence (O35627 whole entry L212A) above, with A212L, L253F counted along it
T4 sequence (O35627 whole entry H213A): as the sequence (O35627 whole entry L212A) above, with A212L, H213A counted along it
T8 sequence (O35627 whole entry T350A): as the sequence (O35627 whole entry L212A) above, with A212L, T350A counted along it
T1 sequence (O35627 whole entry I252L): as the sequence (O35627 whole entry L212A) above, with A212L, I252L counted along it
T3 sequence (O35627 whole entry T350M): as the sequence (O35627 whole entry L212A) above, with A212L, T350M counted along it
Chain of Nuclear receptor subfamily 1 group I member 3 (Mus musculus, UniProt O35627, F171L) (O35627 whole entry F171L): as the sequence (O35627 whole entry L212A) above, with F171L, A212L counted along it
Chain of Nuclear receptor subfamily 1 group I member 3 (Mus musculus, UniProt O35627, L353A) (O35627 whole entry L353A, the tested form may be a part): as the sequence (O35627 whole entry L212A) above, with A212L, L353A counted along it
Chain of Nuclear receptor subfamily 1 group I member 3 (Mus musculus, UniProt O35627, F171A) (O35627 whole entry F171A): as the sequence (O35627 whole entry L212A) above, with F171A, A212L counted along it
Chain of Nuclear receptor subfamily 1 group I member 3 (Mus musculus, UniProt O35627, S251L) (O35627 whole entry S251L): as the sequence (O35627 whole entry L212A) above, with A212L, S251L counted along it

C[C@]12CC[C@@H](O)C[C@@H]1CC[C@@H]1[C@@H]2CC[C@]2(C)C=CC[C@@H]12 [ANDROSTENOL] showed an activity at 10 µM [1] of under 50%.

Compound COc1ccccc1CC(CC(=O)Cc1ccccc1)OC (centres undefined) has an activity at 10 µM [2] of under 50%, an Activity [3] of over 150% and an Activity [4] of over 50%.

Clc1ccccc1C(c1ccccc1)(c1ccccc1)n1ccnc1 [CLOTRIMAZOLE] gave an activity at 2 µM [5] of under 50%, an Activity [6] of 50% and an inhibition at 2 µM [7] of at least 50%. The inhibition at 2 µM [8] was at least 50%, the Activity [9] was “>= 50%” and the Activity [10] was over 100%. For the same compound, the activity at 2 µM [11] was at least 50%, the Activity [12] was “>= 50%” and the inhibition at 2 µM [13] was at least 50%. The inhibition at 2 µM [14] was at least 50% and the inhibition at 2 µM [15] was under 50%.

Compound Clc1cnc(Oc2ccc(Oc3ncc(Cl)cc3Cl)cc2)c(Cl)c1 has an activity at 1 µM [16] of under 50%, an inhibition at 1 µM [17] of under 50% and an activity at 1 µM [18] of under 50%. The inhibition at 1 µM [19] was at least 50%, the activity at 1 µM [20] was under 50% and the activity at 1 µM [21] was under 50%. It also gave an inhibition at 1 µM [22] of at least 50% and an Activity [23] of 50%.

For COc1ccc(C(=O)CCCc2ccccc2)cc1, the activity at 10 µM [24] was under 50%.

— ChEMBL document CHEMBL1152300, “Ligand specificity of constitutive androstane receptor as probed by induced-fit docking and mutagenesis” (J Med Chem, 2008)
